LMPTP block: LMPTP (human) inhibition; recombinant LMPTP-A, OMFP fluorogenic substrate, fluorescence intensity; inhibition, % at 20 µM; 0.22% of 360,000 active;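 active means compounds that cut the enzyme signal by at least half of the control window in the single-dose screen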;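 further: plate controls were DMSO wells with enzyme plus substrate for no effect and substrate without enzyme for full effect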
Target sequence (P24666 whole entry, looked up): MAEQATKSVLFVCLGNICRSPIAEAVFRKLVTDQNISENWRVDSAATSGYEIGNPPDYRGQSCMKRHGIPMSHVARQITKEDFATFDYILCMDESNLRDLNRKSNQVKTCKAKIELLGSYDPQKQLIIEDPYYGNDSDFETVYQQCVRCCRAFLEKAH
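Test system: LMPTP-A, protein tyrosine phosphatase of low molecular weight; Input: 0.625 nM enzyme; Incubation: 50 min dark incubation at room temperature; Signal: endpoint fluorescence intensity from OMFP dephosphorylation; Read-out basis: % inhibition versus control wells.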
STEP inh: STEP (human) phosphatase inhibition | P54829 | recombinant STEP, OMFP fluorogenic substrate, fluorescence | inhibition, % at 20 µM | 0.25% of 360,000 active;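 active means inhibition at 20 µM, scaled per plate between control wells, above about 37%, limit read from the data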;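 further: 0% = DMSO with enzyme and substrate and 100% = substrate only without enzyme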
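Assay system: isolated STEP enzyme. Buffer or medium: pH 6.0 Bis-Tris with DTT and Tween 20. Also added: fluorogenic phosphatase substrate OMFP at 25 µM final. Dosing: 20 µM, 1% DMSO. Timing: 20 min reaction, room temperature, in the dark. Measured by: fluorescence intensity, excitation 480 nm, emission 540 nm. Evaluation: normalized % inhibition.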
Scp1 inh: inhibitors of human Scp-1 phosphatase. Q9GZU7. Recombinant Scp1, phosphopeptide, malachite green phosphate absorbance. inhibition, % at 20 µM. 0.88% of 340,000 active;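 active means inhibition above about 50% at 20 µM, limit read from the data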;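 further: plate controls were DMSO wells with enzyme for no effect and wells lacking enzyme for full effect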
Target sequence (Q9GZU7 76-261 limits assumed): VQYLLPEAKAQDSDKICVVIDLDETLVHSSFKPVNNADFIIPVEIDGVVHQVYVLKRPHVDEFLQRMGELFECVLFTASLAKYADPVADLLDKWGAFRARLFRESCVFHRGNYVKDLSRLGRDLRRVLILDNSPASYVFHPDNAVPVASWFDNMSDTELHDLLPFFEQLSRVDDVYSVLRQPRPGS
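Test system: SCP-1 phosphatase catalytic domain, residues 76-261; measured by: colorimetric phosphate reagent with accelerator and stabiliser, absorbance at 630 nm; timing: enzyme reaction 45 min at room temperature, colour 5 min, stabilisation 30 min; also added: Phosphorylated 17-residue peptide substrate; compound dosing: one concentration, 20 µM, with 1.0% DMSO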
SUMO1-SIM PPI: SUMO1-SIM interaction modulation; 0.33% of 360,000 active; inhibition, % at 20 µM; SUMO1 binding to a labelled peptide, TR-FRET, 1 h; AID 602429; P63165; in the data active means inhibition above about 37%
Target sequence (P63165 whole entry, looked up): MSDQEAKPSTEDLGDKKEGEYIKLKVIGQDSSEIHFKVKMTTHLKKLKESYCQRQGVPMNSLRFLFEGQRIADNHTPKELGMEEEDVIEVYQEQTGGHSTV
DNMT1 block: blocks human DNA methyltransferase DNMT1. P26358. DNMT1 molecular beacon, Hinp1I cleavage, fluorescence. inhibition (reported as % activation of signal), % at 10 µM. 0.83% of 360,000 active. AID 588458; in the data active means inhibition above about 50%
DNMT1 inh conf: DNMT1 inhibition confirmation, single concentration; shares compounds with DNMT1 block; 8% of 2,300 active; inhibition, % at 10 µM; DNMT1 molecular beacon HinP1I cleavage, fluorescence; AID 602385;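 active means average inhibition of at least 30% in the single-concentration confirmation test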
DNMT1 interf: counter-screen for DNMT1 inhibitors: spectral interference; shares compounds with DNMT1 block; DNMT1 molecular beacon spectral interference counterscreen, fluorescence 485/520; activation (fluorescence interference), % at 10 µM; 1% of 2,300 active; AID 602387;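 active means activation of at least 30% at 10 µM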;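 further: DNMT1 catalytic domain with a HinP1I cleavage step and a FAM/dabcyl DNA beacon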
The depositor's hits bear a star. A selection: hits, their analogues and other compounds. The true share with any hit is near 1.7%.

Results for O=C(Cn1cncc1-c1ccc([N+](=O)[O-])cc1)Nc1cccc2ccccc12 ?
LMPTP block: 6; STEP inh: 2; Scp1 inh: 13; SUMO1-SIM PPI: -14; DNMT1 block: 50*; DNMT1 inh conf: 7; DNMT1 interf: -3

How did Cc1c(=O)n(OCc2ccccc2F)c2ccccc2[n+]1[O-] do in these assays?
LMPTP block: 1; STEP inh: -3; Scp1 inh: -10; SUMO1-SIM PPI: -19; DNMT1 block: 84*; DNMT1 inh conf: 3; DNMT1 interf: 1

What do the screens show for `COc1ccc(C=O)cc1CSc1ccccn1`?
LMPTP block: -1; STEP inh: 0; Scp1 inh: -11; SUMO1-SIM PPI: 5; DNMT1 block: -4

What do the screens show for `CCOC(=O)c1c(N)n(CCOC(=O)c2cccs2)c2nc3ccccc3nc12`?
LMPTP block: 4; STEP inh: 5; Scp1 inh: 0; SUMO1-SIM PPI: 38; DNMT1 block: 100*; DNMT1 inh conf: 7; DNMT1 interf: 6

What do the screens show for `Cc1ccc(Cl)cc1NC(=O)COC(=O)C1CCCC1`?
LMPTP block: -1; STEP inh: -2; Scp1 inh: 0; SUMO1-SIM PPI: -4; DNMT1 block: 55*; DNMT1 inh conf: 3; DNMT1 interf: 1

How did O=C(c1cc2ccccc2oc1=O)N(Cc1ccccc1F)C1CCS(=O)(=O)C1 (stereo unspecified) do in these assays?
LMPTP block: 2; STEP inh: 0; Scp1 inh: -7; SUMO1-SIM PPI: -2; DNMT1 block: -2

What do the screens show for `Cc1ccc(C(=O)Nc2cccc(C(F)(F)F)c2)cc1NC(=O)c1ccno1`?
LMPTP block: 0; STEP inh: -3; Scp1 inh: -4; SUMO1-SIM PPI: 3; DNMT1 block: -4

What do the screens show for `CCC1CCCCN1C(=O)CCC(=O)Nc1nnc(C(F)(F)F)s1` (stereo unspecified)?
LMPTP block: -1; STEP inh: -6; Scp1 inh: 2; SUMO1-SIM PPI: 6; DNMT1 block: 0

Results for COc1ccc2c(c1)Cc1cc(NC(=O)c3ccccc3-c3ccccc3C(=O)O)ccc1-2 ?
LMPTP block: -1; STEP inh: -2; SUMO1-SIM PPI: 34; DNMT1 block: -3

What do the screens show for `Cc1cnn(-c2cc(N/N=C/c3ccccc3F)ncn2)c1`?
LMPTP block: -1; STEP inh: 0; Scp1 inh: 1; SUMO1-SIM PPI: -2; DNMT1 block: 56*; DNMT1 inh conf: 3; DNMT1 interf: -3

What do the screens show for `O=C(O)c1cc(O)c2c(c1)C(=O)c1cc(O)cc(O)c1C2=O`?
LMPTP block: 4; STEP inh: 9; Scp1 inh: 64*; SUMO1-SIM PPI: 20; DNMT1 block: 81*; DNMT1 inh conf: 16; DNMT1 interf: -2

How did CCOc1ccc2nc(NC3=NC(C)(C)C=C(C)N3)nc(C)c2c1 do in these assays?
LMPTP block: 8; STEP inh: 3; Scp1 inh: -1; SUMO1-SIM PPI: -10; DNMT1 block: -3

Results for O=C(N/N=C/c1ccccc1)c1cc(=O)[nH]c2ccccc12 ?
LMPTP block: -1; STEP inh: 1; Scp1 inh: 4; SUMO1-SIM PPI: -5; DNMT1 block: 61*; DNMT1 inh conf: 3; DNMT1 interf: 7

How did Cc1cc(C)n2c(Br)c(CSc3nc4ccccc4o3)nc2n1 do in these assays?
LMPTP block: 6; STEP inh: 4; Scp1 inh: 23; SUMO1-SIM PPI: 10; DNMT1 block: 59*; DNMT1 inh conf: 15; DNMT1 interf: 7

Results for CCCCCCCCn1c2c(c(=N)c3ccccc31)CCC2 ?
LMPTP block: 6; STEP inh: 10; Scp1 inh: -3; SUMO1-SIM PPI: -4; DNMT1 block: 5

How did N#Cc1nc(-c2cccs2)oc1NCC1CCCO1 (stereo unspecified) do in these assays?
LMPTP block: -1; STEP inh: -1; Scp1 inh: -2; SUMO1-SIM PPI: 1; DNMT1 block: 67*; DNMT1 inh conf: 3; DNMT1 interf: 3

What do the screens show for `CC1CNC(=S)N(c2ccc(F)cc2)C1=O` (stereo unspecified)?
LMPTP block: -2; STEP inh: -2; Scp1 inh: 7; SUMO1-SIM PPI: -1; DNMT1 block: 0

How did Cc1csc(=O)n1CCC(=O)OCC(=O)NCc1ccc(Cl)cc1Cl do in these assays?
LMPTP block: 0; STEP inh: 1; Scp1 inh: -4; SUMO1-SIM PPI: -6; DNMT1 block: -2

What do the screens show for `NCCCC[C@@H]1NC(=O)c2cc([N+](=O)[O-])cc(F)c2NCCCC[C@@H](C(N)=O)NC(=O)CNC1=O`?
LMPTP block: -9; STEP inh: -1; Scp1 inh: -6; SUMO1-SIM PPI: -99; DNMT1 block: 104*; DNMT1 inh conf: 8; DNMT1 interf: 8

Results for COC(=O)c1c(C)cc(O)cc1O ?
LMPTP block: -1; STEP inh: 1; Scp1 inh: -4; SUMO1-SIM PPI: 5; DNMT1 block: -2

Results for Cc1cc2nc3c(=O)n(CCc4ccccc4)c(=O)[nH]c3nc2cc1N ?
LMPTP block: -2; STEP inh: -60; Scp1 inh: 8; SUMO1-SIM PPI: -36; DNMT1 block: 63*; DNMT1 inh conf: 65*; DNMT1 interf: 90*

Results for CCN(CC)CCNc1cccc2sc3ccccc3c(=O)c12 ?
LMPTP block: 1; STEP inh: 0; SUMO1-SIM PPI: -33; DNMT1 block: 46

How did COc1cccc2cc(C(=O)N3CCN(C(=O)c4ccco4)CC3)c(=O)oc12 do in these assays?
LMPTP block: -1; STEP inh: -2; Scp1 inh: -1; SUMO1-SIM PPI: 4; DNMT1 block: 3

Results for Nc1nc(SCC(=O)N2CCCCC2)[nH]c(=O)c1NC(=O)c1ccccc1F ?
LMPTP block: 1; STEP inh: 0; Scp1 inh: -5; SUMO1-SIM PPI: 10; DNMT1 block: 3
